In the test the target is Reverse transcriptase (Human immunodeficiency virus 1, UniProt Q9WKE8). In words: Binding affinity to HIV1 reverse transcriptase treated for 3 mins by surface plasmon resonance. A digest of the protocol: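 Kinetic titration SPR at 25 °C against an RT surface, with an untreated dextran surface as reference. Running buffer: 10 mM Hepes, 150 mM NaCl, 3.4 mM EDTA, 0,01% P20, 4% DMSO, pH 7.5. Five sequential 3-min injections at 50 µL·min^-1 (0.075–1.2 µM, 2-fold steps), each followed by 2-min dissociation, and a final 20-min dissociation. Data were double-referenced.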
A general note: SPR reads the build-up and loss of mass on a sensor chip optically.

We go through one molecule from BindingDB's records for doi:10.1021/jm801330n (University of Siena, 2009).

What is called koff is the first-order rate constant of dissociation. A higher koff goes with a short-lived complex.

`COc1ccc([C@@H]2C[C@H]2CSc2nc([C@H](C)c3c(F)cccc3F)c(C)c(=O)[nH]2)cc1` showed an off-rate constant (koff) of 2.1e-05 s⁻¹.
